According to ChEMBL document CHEMBL3877241 (J Med Chem, 2016):
Activity calls are given as the source filed them. The calls are words filed in the database; no cut-off is given here.

How the values were obtained:
[1] = molecular target: Tyrosine-protein kinase JAK3 (Homo sapiens) (UniProt P52333); assay: Inhibition of JAK3 (unknown origin) at 0.1 uM preincubated for 20 mins followed by [33P]ATP addition measured after 120 mins by Hotspot assay relative to control
Procedure, shortened: (§1)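 Radiometric HotSpot kinase assay. Buffer: 20 mM HEPES pH 7.5, 10 mM MgCl2, 1 mM EGTA, 0.02% Brij35, 0.02 mg/mL BSA, 0.1 mM Na3VO4, 2 mM DTT, 1% DMSO. Compound added about 20 min before ATP/[33P]ATP (10 μM final). Reactions run 120 min at 25 °C, spotted on P81 filters and washed in phosphoric acid. Activity expressed relative to DMSO after background subtraction. Single-concentration panel at 100 nM in duplicate.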

[2] = molecular target: Receptor-type tyrosine-protein kinase FLT3 (Homo sapiens) (UniProt P36888); assay: Inhibition of FLT3 (unknown origin) at 0.1 uM preincubated for 20 mins followed by [33P]ATP addition measured after 120 mins by Hotspot assay relative to control; procedure, shortened: as §1
[3] = molecular target: Histone deacetylase 7 (Homo sapiens) (UniProt Q8WUI4); assay: Inhibition of human recombinant N-terminal GST-tagged HDAC7 (518 to 991 residues) expressed in insect cells at 10 uM preincubated with enzyme followed by […] addition measured after 2 hrs by fluorescence assay relative to control
Procedure, shortened: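 HDAC enzyme in Tris-HCl pH 8.0 buffer with NaCl, KCl and MgCl2 was pre-incubated with compound from DMSO. Substrate was then added and the reaction ran 2 h at 30 °C. It was stopped with developer containing trichostatin A, and fluorescence (Ex/Em 360/460 nm) was read at plateau. Single test concentration 10 µM.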

[4] = molecular target: Histone deacetylase 8 (Homo sapiens, UniProt Q9BY41); assay: Inhibition of human recombinant C-terminal His-tagged HDAC8 (1 to 377 residues) expressed in insect cells preincubated with enzyme followed by fluorogenic Arg-His-Lys(Ac)-Lys(Ac)-AMC substrate addition measured after 2 hrs by fluorescence assay
Procedure, shortened: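 HDAC8 in 50 mM Tris-HCl pH 8.0, 137 mM NaCl, 2.7 mM KCl, 1 mM MgCl2 was pre-incubated with compound from DMSO. 50 µM Arg-His-Lys(Ac)-Lys(Ac) substrate was added and the reaction ran 2 h at 30 °C. Trichostatin A developer stopped it, with fluorescence read at Ex/Em 360/460 nm. IC50 from a 10-dose curve.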

[5] = molecular target: Tyrosine-protein kinase JAK3 (Homo sapiens) (UniProt P52333); assay: Inhibition of human JAK3 JH1 catalytic domain (I781 to S1124 residues) expressed in mammalian expression system assessed as residual activity at 100 nM by KINOMEScan assay relative to control
Procedure, shortened: (§2)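 DiscoveRx KINOMEscan competition binding against ATP sites in a 97-kinase panel, with compound at 100 nM. Binding reported as % of control.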

[6] = molecular target: Mitogen-activated protein kinase 8 (Homo sapiens, UniProt P45983); assay: Inhibition of full length human MAPK8 (M1 to Q384 residues) expressed in mammalian expression system assessed as residual activity at 100 nM by KINOMEScan assay relative to control; procedure, shortened: as §2
[7] = Antiproliferative activity against human MDA-MB-231 cells after 72 hrs by MTT assay; format: functional, cell-based; conditions: MDA-MB-231, 72 h
[8] = Antiproliferative activity against human HCT116 cells after 72 hrs by MTT assay; format: functional, cell-based; conditions: HCT-116, 72 h
Procedure, shortened: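 MTT viability after 72 h exposure. Cells seeded at 2500/well and left 24 h before compound addition; DMSO at 0.5% v/v final. MTT added in FBS-free medium for 3 h at 37 °C, formazan dissolved in DMSO, absorbance read at 570 nm. IC50 from a sigmoidal fit of % viability vs log concentration; triplicates on separate occasions using two different stock solutions.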

[9] = Antiproliferative activity against human MCF7 cells after 72 hrs by MTT assay; format: functional, cell-based; conditions: MCF7, 72 h
[10] = molecular target: Mitogen-activated protein kinase 10 (Homo sapiens, UniProt P53779); assay: Inhibition of full length human MAPK10 (V28 to Q422 residues) expressed in mammalian expression system by KINOMEScan assay
[11] = molecular target: Mast/stem cell growth factor receptor Kit (Homo sapiens, UniProt P10721, T670I/V559D); assay: Inhibition of human KIT (Y545 to D952 residues) V559D/T670I double mutant expressed in bacterial expression system by KINOMEScan assay
[12] = Antiproliferative activity against human KG1 cells after 48 hrs by CellTiter-Glo assay; format: functional, cell-based; conditions: KG-1, 48 h
[13] = Therapeutic index, ratio of IC50 for mouse TAMH cells to IC50 for human cancer cells; conditions: cancer cell lines
[14] = system: MOLM-14; assay: Induction of apoptosis in human MOLM14 cells assessed as late apoptotic cells at 0.75 uM after 48 hrs by Annexin-V FITC/propidium iodide staining based flow cytometry (reference value: 2.1 to 2.2%); format: functional
Procedure, shortened: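 MOLM-14 cells treated 48 h at the stated concentrations; doxorubicin as positive control. Stained with Annexin V-FITC and propidium iodide and analysed by flow cytometry (at least 10,000 events). Gated quadrants: Annexin V−/PI− viable, Annexin V+/PI− early apoptotic, Annexin V+/PI+ late apoptotic.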

[15] = system: MOLM-14; assay: Induction of apoptosis in human MOLM14 cells assessed as late apoptotic cells at 1.5 uM after 48 hrs by Annexin-V FITC/propidium iodide staining based flow cytometry (reference value: 2.1 to 2.2%); format: functional
[16] = system: MOLM-14; assay: Induction of apoptosis in human MOLM14 cells assessed as necrotic cells at 1.5 uM after 48 hrs by Annexin-V FITC/propidium iodide staining based flow cytometry (reference value: 0.1%); format: functional
[17] = system: Tyrosine-protein kinase JAK2 (Homo sapiens), O60674 [V617F]; assay: Inhibition of JAK2 V617F mutant in HEL 92.1.7 cells assessed as decrease in STAT5 phosphorylation at antiproliferative IC50 after 1 hr by immunoblot method; format: cell-based
Procedure, shortened: (§3)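 HEL92.1.7 cells seeded at 5x10^5/mL and treated 1 h at 0, 0.1, 0.5 and 1 μM. Lysed in RIPA with phosphatase/protease inhibitors, run on 10% SDS-PAGE and blotted to PVDF. Probed for acetyl-tubulin, acetyl-H3 (Lys9/Lys14), p-JAK2 (Y1007/1008) and p-STAT5 (Tyr694); membranes re-probed for tubulin, H3, JAK2 and STAT5. Quantified by densitometry.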

[18] = system: Tyrosine-protein kinase JAK2 (Homo sapiens), O60674 [V617F]; assay: Induction of JAK2 V617F mutant phosphorylation at Y1007/8 residues in HEL 92.1.7 cells at 0.1 to 1 uM after 1 hr by immunoblot method; format: cell-based; procedure, shortened: as §3

Chain of Tyrosine-protein kinase JAK2 (Homo sapiens), O60674 [V617F] (O60674 whole entry V617F): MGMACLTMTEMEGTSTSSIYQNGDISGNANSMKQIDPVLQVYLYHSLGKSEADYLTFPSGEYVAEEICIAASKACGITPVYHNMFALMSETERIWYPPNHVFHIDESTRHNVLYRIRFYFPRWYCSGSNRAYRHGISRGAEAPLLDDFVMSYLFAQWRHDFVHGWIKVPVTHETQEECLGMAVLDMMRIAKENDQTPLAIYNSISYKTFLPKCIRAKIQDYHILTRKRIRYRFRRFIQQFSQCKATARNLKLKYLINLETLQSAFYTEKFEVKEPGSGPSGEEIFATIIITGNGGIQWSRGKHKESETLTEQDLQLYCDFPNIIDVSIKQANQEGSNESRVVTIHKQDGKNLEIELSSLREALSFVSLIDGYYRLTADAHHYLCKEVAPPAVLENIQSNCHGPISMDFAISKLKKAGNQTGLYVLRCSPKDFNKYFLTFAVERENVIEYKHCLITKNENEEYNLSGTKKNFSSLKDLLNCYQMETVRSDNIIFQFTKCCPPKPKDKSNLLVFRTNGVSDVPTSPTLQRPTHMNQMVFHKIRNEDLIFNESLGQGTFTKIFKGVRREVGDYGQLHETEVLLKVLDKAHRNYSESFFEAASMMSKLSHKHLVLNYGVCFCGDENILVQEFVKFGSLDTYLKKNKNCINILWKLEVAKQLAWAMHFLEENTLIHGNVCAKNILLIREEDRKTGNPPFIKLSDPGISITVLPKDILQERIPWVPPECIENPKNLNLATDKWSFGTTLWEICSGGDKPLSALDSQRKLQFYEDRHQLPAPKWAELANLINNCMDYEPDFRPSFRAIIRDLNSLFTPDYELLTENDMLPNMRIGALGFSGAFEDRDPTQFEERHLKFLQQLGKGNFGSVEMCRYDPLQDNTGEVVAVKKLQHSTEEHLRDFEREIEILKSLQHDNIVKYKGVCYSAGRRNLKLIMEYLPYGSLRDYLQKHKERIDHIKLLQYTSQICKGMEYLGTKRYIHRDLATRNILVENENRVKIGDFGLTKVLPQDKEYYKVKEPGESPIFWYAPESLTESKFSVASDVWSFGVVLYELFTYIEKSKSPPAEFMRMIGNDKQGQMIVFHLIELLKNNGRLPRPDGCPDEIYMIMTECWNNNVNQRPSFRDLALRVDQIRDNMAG
Chain of Tyrosine-protein kinase JAK3 (Homo sapiens) (P52333 whole entry, the tested form may be a part): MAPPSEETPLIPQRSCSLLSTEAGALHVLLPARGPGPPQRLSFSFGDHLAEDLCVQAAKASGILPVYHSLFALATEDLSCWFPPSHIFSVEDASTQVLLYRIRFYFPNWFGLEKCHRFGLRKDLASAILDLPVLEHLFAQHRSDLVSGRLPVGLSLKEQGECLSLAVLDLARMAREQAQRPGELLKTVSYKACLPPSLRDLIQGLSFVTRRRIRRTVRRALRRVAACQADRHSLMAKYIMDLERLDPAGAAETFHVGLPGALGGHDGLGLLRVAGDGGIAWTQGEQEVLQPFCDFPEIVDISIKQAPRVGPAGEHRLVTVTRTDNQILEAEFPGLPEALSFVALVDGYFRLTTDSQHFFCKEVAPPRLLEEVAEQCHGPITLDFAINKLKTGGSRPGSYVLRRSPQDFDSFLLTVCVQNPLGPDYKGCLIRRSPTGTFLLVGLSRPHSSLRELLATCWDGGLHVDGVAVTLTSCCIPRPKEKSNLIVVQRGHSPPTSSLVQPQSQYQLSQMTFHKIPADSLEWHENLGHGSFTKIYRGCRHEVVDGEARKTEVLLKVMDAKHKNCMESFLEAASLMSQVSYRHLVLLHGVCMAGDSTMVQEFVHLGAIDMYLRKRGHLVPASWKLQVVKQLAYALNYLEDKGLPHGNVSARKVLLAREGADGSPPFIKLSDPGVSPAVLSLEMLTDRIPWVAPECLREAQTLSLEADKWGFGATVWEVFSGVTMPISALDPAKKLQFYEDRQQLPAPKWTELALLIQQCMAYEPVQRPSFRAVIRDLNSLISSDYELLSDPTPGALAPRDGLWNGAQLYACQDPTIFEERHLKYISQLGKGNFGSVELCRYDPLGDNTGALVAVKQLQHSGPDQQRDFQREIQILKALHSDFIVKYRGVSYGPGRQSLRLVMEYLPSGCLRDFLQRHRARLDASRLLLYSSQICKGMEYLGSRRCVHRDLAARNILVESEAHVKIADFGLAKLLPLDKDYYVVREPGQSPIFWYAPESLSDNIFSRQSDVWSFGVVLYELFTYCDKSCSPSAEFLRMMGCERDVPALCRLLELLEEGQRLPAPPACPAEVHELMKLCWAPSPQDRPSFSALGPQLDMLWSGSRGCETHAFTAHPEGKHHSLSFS
Chain of Histone deacetylase 7 (Homo sapiens) (Q8WUI4 whole entry, the tested form may be a part): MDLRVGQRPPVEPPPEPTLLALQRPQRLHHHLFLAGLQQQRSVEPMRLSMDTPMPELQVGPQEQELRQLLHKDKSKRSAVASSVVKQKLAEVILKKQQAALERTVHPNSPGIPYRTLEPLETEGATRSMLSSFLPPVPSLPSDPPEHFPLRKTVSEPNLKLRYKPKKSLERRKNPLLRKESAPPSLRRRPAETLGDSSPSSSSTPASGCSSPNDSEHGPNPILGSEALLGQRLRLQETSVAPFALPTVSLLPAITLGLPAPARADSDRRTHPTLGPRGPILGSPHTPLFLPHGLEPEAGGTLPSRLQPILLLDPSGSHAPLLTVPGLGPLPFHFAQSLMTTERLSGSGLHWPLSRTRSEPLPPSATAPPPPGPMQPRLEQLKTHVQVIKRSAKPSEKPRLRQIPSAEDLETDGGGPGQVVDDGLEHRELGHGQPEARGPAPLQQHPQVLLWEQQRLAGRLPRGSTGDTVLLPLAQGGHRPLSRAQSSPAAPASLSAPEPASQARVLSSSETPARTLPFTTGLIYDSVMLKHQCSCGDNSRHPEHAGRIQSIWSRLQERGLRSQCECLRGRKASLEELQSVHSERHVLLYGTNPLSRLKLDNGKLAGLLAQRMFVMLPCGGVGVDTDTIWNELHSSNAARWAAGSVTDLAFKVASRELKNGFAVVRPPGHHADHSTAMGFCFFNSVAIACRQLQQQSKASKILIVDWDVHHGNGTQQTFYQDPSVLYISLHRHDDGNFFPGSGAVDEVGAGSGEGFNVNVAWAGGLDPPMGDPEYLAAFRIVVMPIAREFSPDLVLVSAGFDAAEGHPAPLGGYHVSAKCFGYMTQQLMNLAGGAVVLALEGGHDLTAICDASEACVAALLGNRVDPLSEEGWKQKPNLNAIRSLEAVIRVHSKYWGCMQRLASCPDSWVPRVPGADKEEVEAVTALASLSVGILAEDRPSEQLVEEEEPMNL
Chain of Mitogen-activated protein kinase 10 (P53779 whole entry, the tested form may be a part): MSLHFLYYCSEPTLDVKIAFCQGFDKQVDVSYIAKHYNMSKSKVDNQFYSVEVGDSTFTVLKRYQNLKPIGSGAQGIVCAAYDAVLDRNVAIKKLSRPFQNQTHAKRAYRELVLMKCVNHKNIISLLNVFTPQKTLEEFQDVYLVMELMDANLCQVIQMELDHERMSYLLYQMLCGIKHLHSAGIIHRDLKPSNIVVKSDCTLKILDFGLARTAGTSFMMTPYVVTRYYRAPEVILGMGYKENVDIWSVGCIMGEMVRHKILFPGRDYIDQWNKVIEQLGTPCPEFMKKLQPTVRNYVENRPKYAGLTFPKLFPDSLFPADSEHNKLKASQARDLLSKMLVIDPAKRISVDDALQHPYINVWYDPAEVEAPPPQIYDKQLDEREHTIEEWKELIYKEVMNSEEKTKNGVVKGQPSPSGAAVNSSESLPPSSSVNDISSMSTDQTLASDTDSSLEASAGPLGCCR
Chain of Mitogen-activated protein kinase 8 (P45983 whole entry, the tested form may be a part): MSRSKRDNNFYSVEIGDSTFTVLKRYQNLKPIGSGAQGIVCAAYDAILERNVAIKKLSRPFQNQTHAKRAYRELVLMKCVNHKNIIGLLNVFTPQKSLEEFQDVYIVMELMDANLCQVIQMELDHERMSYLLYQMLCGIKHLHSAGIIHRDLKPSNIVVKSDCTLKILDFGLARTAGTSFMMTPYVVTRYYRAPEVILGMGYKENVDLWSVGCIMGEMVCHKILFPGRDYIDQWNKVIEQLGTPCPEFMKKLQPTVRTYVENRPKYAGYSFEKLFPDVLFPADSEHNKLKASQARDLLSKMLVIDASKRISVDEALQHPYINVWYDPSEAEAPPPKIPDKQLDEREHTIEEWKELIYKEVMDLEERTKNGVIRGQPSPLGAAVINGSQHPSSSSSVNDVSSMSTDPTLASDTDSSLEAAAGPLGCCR
Chain of Mast/stem cell growth factor receptor Kit (P10721 26-976 V559D/T670I limits assumed): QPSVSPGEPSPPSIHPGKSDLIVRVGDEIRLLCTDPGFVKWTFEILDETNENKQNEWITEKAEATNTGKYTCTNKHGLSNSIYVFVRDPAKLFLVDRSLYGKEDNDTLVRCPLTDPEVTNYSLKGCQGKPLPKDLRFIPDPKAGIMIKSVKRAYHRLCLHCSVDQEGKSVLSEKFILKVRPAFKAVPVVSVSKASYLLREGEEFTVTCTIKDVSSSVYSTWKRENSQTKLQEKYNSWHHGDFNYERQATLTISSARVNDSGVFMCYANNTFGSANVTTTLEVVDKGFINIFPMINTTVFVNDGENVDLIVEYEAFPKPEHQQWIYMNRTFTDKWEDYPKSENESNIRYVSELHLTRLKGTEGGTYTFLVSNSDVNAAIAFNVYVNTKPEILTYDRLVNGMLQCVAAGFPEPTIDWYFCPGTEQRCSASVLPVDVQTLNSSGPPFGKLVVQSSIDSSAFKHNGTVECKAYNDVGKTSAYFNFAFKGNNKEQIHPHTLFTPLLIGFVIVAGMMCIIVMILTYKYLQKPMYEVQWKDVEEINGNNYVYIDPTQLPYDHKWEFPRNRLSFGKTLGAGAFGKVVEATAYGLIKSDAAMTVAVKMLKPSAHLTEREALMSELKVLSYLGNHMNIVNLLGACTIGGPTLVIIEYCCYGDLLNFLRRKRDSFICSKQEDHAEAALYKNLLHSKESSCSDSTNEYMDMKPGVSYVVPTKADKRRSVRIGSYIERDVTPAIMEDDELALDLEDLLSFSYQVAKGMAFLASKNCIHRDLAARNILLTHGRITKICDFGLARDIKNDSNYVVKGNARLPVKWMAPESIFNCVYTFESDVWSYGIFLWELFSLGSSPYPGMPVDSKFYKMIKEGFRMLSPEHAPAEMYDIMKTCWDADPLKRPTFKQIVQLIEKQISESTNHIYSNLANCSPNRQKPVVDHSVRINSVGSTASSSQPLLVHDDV

SMILES: O=C(CCCCCCOc1ccc2cc1COC/C=C/COCc1cccc(c1)-c1ccnc(n1)N2)NO
- inhibition [1]: 55%
- inhibition [2]: 67%
- inhibition [3]: 1.3%
- IC50 [4]: 740 nM
- Activity [5]: 7.9%
- Activity [6]: 26%
- IC50 [7]: 1430 nM
- IC50 [8]: 2230 nM
- IC50 [9]: 1470 nM
- IC50 [10]: 1000 to 10000 nM
- IC50 [11]: 1000 to 10000 nM
- IC50 [12]: 1630 nM
- selectivity ratio [13]: 8.7
- Activity [14]: 5%
- Activity [15]: 13%
- Activity [16]: 0.3%
- inhibition [17]: Active
- Activity [18]: Active
